Reference: ChEMBL document CHEMBL5058577, “EUbOPEN Chemogenomics Library 2 (Multiplex)” (2022)

System: U2OS
Assay: Multiplex assay against U2OS
Format: toxicity, cell-based
Conditions: human
In short: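 Cells stained live at seeding with Hoechst33342, BioTracker Green Microtubule Cytoskeleton Dye, MitoTracker Red and Annexin V Alexa Fluor 680 were imaged on a CQ1 microscope at 37°C and 5% CO2 after compound addition. Their classification by CellPathfinder machine-learning gating ran from Hoechst high-intensity objects versus normal cells, to healthy, pyknosed or fragmented nuclei among normal cells, to mitotic or apoptotic among pyknosed cells. Tubulin, mitochondrial-mass and membrane-permeability phenotypes are per cents of healthy-nucleus cells.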

[1] = 12 h, 1 µM, compound concentration 1 uM, replicate 1
[2] = 12 h, 1 µM, compound concentration 1 uM, replicate 2
[3] = 12 h, 10 µM, compound concentration 10 uM, replicate 1
[4] = 12 h, 10 µM, compound concentration 10 uM, replicate 2
[5] = 24 h, 1 µM, compound concentration 1 uM, replicate 1
[6] = 24 h, 1 µM, compound concentration 1 uM, replicate 2
[7] = 24 h, 10 µM, compound concentration 10 uM, replicate 1
[8] = 24 h, 10 µM, compound concentration 10 uM, replicate 2
[9] = 48 h, 1 µM, compound concentration 1 uM, replicate 1
[10] = 48 h, 1 µM, compound concentration 1 uM, replicate 2
[11] = 48 h, 10 µM, compound concentration 10 uM, replicate 1
[12] = 48 h, 10 µM, compound concentration 10 uM, replicate 2

## O=C(NCCN1CCC(n2c(=O)[nH]c3cc(Cl)ccc32)CC1)c1ccc(F)cc1 [HALOPEMIDE]
[1]
  Population Apoptotic (%): 95%
  Population Fragmented Nuclei (%): 24%
  Population Healthy Nuclei (%): 65%
  Population Hoechst High Intensity Objects (%): 1%
  Population Membrane Permeable-Phenotype (%): 6%
  Population Mitochondria Different-Phenotype (%): 1%
  Population Mitotic Cells (%): 4%
  Population Normal (%): 98%
  Population Pyknosed Nuclei (%): 10%
  Population Tubulin-Different-Phenotype (%): 2%
  Total Cell Count: 209
[2]
  Population Apoptotic (%): 50%
  Population Fragmented Nuclei (%): 13%
  Population Healthy Nuclei (%): 79%
  Population Hoechst High Intensity Objects (%): 0%
  Population Membrane Permeable-Phenotype (%): 7%
  Population Mitochondria Different-Phenotype (%): 2%
  Population Mitotic Cells (%): 50%
  Population Normal (%): 100%
  Population Pyknosed Nuclei (%): 7%
  Population Tubulin-Different-Phenotype (%): 3%
  Total Cell Count: 105
[3]
  Population Apoptotic (%): 68%
  Population Fragmented Nuclei (%): 19%
  Population Healthy Nuclei (%): 65%
  Population Hoechst High Intensity Objects (%): 4%
  Population Membrane Permeable-Phenotype (%): 23%
  Population Mitochondria Different-Phenotype (%): 11%
  Population Mitotic Cells (%): 31%
  Population Normal (%): 95%
  Population Pyknosed Nuclei (%): 15%
  Population Tubulin-Different-Phenotype (%): 15%
  Total Cell Count: 244
[4]
  Population Apoptotic (%): 61%
  Population Fragmented Nuclei (%): 12%
  Population Healthy Nuclei (%): 78%
  Population Hoechst High Intensity Objects (%): 1%
  Population Membrane Permeable-Phenotype (%): 26%
  Population Mitochondria Different-Phenotype (%): 32%
  Population Mitotic Cells (%): 38%
  Population Normal (%): 98%
  Population Pyknosed Nuclei (%): 8%
  Population Tubulin-Different-Phenotype (%): 27%
  Total Cell Count: 152
[5]
  Population Apoptotic (%): 91%
  Population Fragmented Nuclei (%): 22%
  Population Healthy Nuclei (%): 68%
  Population Hoechst High Intensity Objects (%): 1%
  Population Membrane Permeable-Phenotype (%): 6%
  Population Mitochondria Different-Phenotype (%): 1%
  Population Mitotic Cells (%): 8%
  Population Normal (%): 98%
  Population Pyknosed Nuclei (%): 9%
  Population Tubulin-Different-Phenotype (%): 1%
  Total Cell Count: 241
[6]
  Population Apoptotic (%): 81%
  Population Fragmented Nuclei (%): 15%
  Population Healthy Nuclei (%): 72%
  Population Hoechst High Intensity Objects (%): 0%
  Population Membrane Permeable-Phenotype (%): 10%
  Population Mitochondria Different-Phenotype (%): 3%
  Population Mitotic Cells (%): 18%
  Population Normal (%): 99%
  Population Pyknosed Nuclei (%): 12%
  Population Tubulin-Different-Phenotype (%): 8%
  Total Cell Count: 132
[7]
  Population Apoptotic (%): 75%
  Population Fragmented Nuclei (%): 17%
  Population Healthy Nuclei (%): 64%
  Population Hoechst High Intensity Objects (%): 2%
  Population Membrane Permeable-Phenotype (%): 15%
  Population Mitochondria Different-Phenotype (%): 10%
  Population Mitotic Cells (%): 25%
  Population Normal (%): 97%
  Population Pyknosed Nuclei (%): 18%
  Population Tubulin-Different-Phenotype (%): 7%
  Total Cell Count: 271
[8]
  Population Apoptotic (%): 63%
  Population Fragmented Nuclei (%): 16%
  Population Healthy Nuclei (%): 71%
  Population Hoechst High Intensity Objects (%): 3%
  Population Membrane Permeable-Phenotype (%): 26%
  Population Mitochondria Different-Phenotype (%): 23%
  Population Mitotic Cells (%): 36%
  Population Normal (%): 96%
  Population Pyknosed Nuclei (%): 12%
  Population Tubulin-Different-Phenotype (%): 21%
  Total Cell Count: 159
[9]
  Population Apoptotic (%): 68%
  Population Fragmented Nuclei (%): 16%
  Population Healthy Nuclei (%): 75%
  Population Hoechst High Intensity Objects (%): 2%
  Population Membrane Permeable-Phenotype (%): 4%
  Population Mitochondria Different-Phenotype (%): 2%
  Population Mitotic Cells (%): 32%
  Population Normal (%): 97%
  Population Pyknosed Nuclei (%): 7%
  Population Tubulin-Different-Phenotype (%): 2%
  Total Cell Count: 337
[10]
  Population Apoptotic (%): 95%
  Population Fragmented Nuclei (%): 17%
  Population Healthy Nuclei (%): 69%
  Population Hoechst High Intensity Objects (%): 1%
  Population Membrane Permeable-Phenotype (%): 9%
  Population Mitochondria Different-Phenotype (%): 5%
  Population Mitotic Cells (%): 4%
  Population Normal (%): 98%
  Population Pyknosed Nuclei (%): 12%
  Population Tubulin-Different-Phenotype (%): 6%
  Total Cell Count: 187
[11]
  Population Apoptotic (%): 81%
  Population Fragmented Nuclei (%): 15%
  Population Healthy Nuclei (%): 69%
  Population Hoechst High Intensity Objects (%): 3%
  Population Membrane Permeable-Phenotype (%): 10%
  Population Mitochondria Different-Phenotype (%): 5%
  Population Mitotic Cells (%): 18%
  Population Normal (%): 96%
  Population Pyknosed Nuclei (%): 14%
  Population Tubulin-Different-Phenotype (%): 5%
  Total Cell Count: 382
[12]
  Population Apoptotic (%): 77%
  Population Fragmented Nuclei (%): 13%
  Population Healthy Nuclei (%): 67%
  Population Hoechst High Intensity Objects (%): 6%
  Population Membrane Permeable-Phenotype (%): 16%
  Population Mitochondria Different-Phenotype (%): 12%
  Population Mitotic Cells (%): 22%
  Population Normal (%): 93%
  Population Pyknosed Nuclei (%): 18%
  Population Tubulin-Different-Phenotype (%): 6%
  Total Cell Count: 197
